Experimental findings from the RNAGym collection of RNA variant scans (doi:10.1101/gad.245936.114) are described below.

The labels stand for the following.
B1: tRNA (parent)
chain: CUCUCGGUAGCCAAGUUGGUUUAAGGCGCAAGACUUUAAUUUAUCACUACGAAAUCUUGAGAUCGGGCGUUCGACUCGCCCCCGGGAGAUUUUUUCCUCGAGCAA

Variants at the floor of the assay were thinned out.

In the data set the parent is B1. Kind of data set: nonsense suppression (GFP-seq) (ratio to wild type); higher = more function; SUP4oc tRNA, yeast GFP reporter sort-seq. In a few lines:
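Sorted GFP/RFP bins of yeast were each Illumina-sequenced with a phred ≥30 cutoff; the cells held a genome-integrated ochre-suppressor tRNA variant from a library with ~3% random mutations, a galactose-driven GFP ochre reporter, and RFP. Culture was in raffinose/galactose medium containing 80 mg/L adenine. Nonsense suppression, termed GFPSEQ, is the median GFP/RFP of the bins weighted by each variant's estimated cell share per bin, relative to the unmutated parent tRNA, for variants reaching ≥100 reads and ≥30 cells.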
With CAGUCGGUAGCCAAGUUGGUUUAAGGGGGAAGUCUUUAAUUUAUCACUACGAAAUCUUGAGAUCGGGCGUUCGACUCGCCCCCGGGAGAUUUUUUCCUCGAGCAA, the nonsense suppression is at most 0.026. On to CACUCGGUAGCCAAGUUGGUUUAAGGCGCAAGACUUUAAUUUAUCACUACGAAAUCUUGAGAUCGGGCGUUCGACUCGCUCCCGGGAGAUUUUUUCCUCGAGCAA, for which the nonsense suppression is 0.0354. As for CACUCGGUAGCCAAGUUGGUUUAAGGCGCAAGACUUUAAUUUAUCACUACGAAACCUUGAGAUCGGGCGUUCGACUCGCCCCCGGGAGAUUUUUUCCUCGAGCAA, the nonsense suppression turned out to be 0.0451. On to UUCUCGGUAGCCAAGUUGGAUUAAGGCGCAAGACUUUAAUUUAUCACUACGAAAUCUUGAGAUCGGGCGUUCCACUCGCCCCCGGGAGAUUUUUUCCUCGAGCAA, for which the nonsense suppression came out at 0.722. Under CACGCGGUAGCCAAGUUGGUUUAAGGCGCAAGACUUUAAUUUAUCACUACGAAAUCUUGAGAUCGGGCGUUCGACUCGCCCCCGGGAGAUUUUUUCCUCGAGCAA stands 0.203. Under CACACGGUAGCCAAGUUGGUUUAAGGCGCAAGACUUUAAUUUAUCACUACGAAAUCUUGAGAUCGGGCGUUCGACUCGCCCCCGGGAGAUUUUUUCCUCGAGCAA stands 0.0323. The figure for CACUCGGUAGCCAAGUUGGUUUAAGGCGCAAUAUUUUAAUUUAUCACUACGAAAUCUUGAGAUCGGGCGUUCGACUCGCCCCCGGGAGAUUUUUUCCUCGAGCAA is at most 0.026; for CACUCGGUAGCCAAAUUGGUUUAAGGCGCAAGACUUUAAUUUAUCACUACGAAAUCUUGAGAUCGCGCGUUCGACUCGCCCCCGUGAGAUUUUUUCCUCGAGCAA it is at most 0.026; for UCCUCGGUAGCCAAGUUGGUUUAAGGCGCAAGACUUUAAUUUAUCACUACGAACUCUUGAUAUCGGGCGUUCGACACGCCCCCGGGAGAUUUUUUCCUCGAGCAA it is at most 0.026.

With CACUCGGUAGCCAAGUUGGUUUAAGGCGCAAGACUUUAAUUUAUCACUACGAAAUCUUGAGACCGGGCGUUCGACUCGCCCCCUGGAGAUUUUUUCCUCGAGCAA, the nonsense suppression is at most 0.026. As to CACUCGGUAGCCUAGUUGGUUUAAGGCGCAAGACUUUAAUUUAUCACUACGAAAUCUUGAGAUCGGGCGUUCGACUCGCCCCCGGGAGAUUUUUUCCUCGAGCAA, the nonsense suppression is 0.0284. As for CACUCGGUAGCCCAGUUGGUUUAAGGCGCAAGACUUUAAUUUAUCACUACGAAAUCUUGAGAUCGGGCGUUCGACUCGCCCCCGGGAGAUUUUUUCCUCGAGCAA, the nonsense suppression was at most 0.026. CACUCGGUAGCAAAGUUGGUUUAAGGCGCAAGACUUUAAUUUAUCACUACGAAAUCUUGAGAUCGGGCGUUCGACUCGCCCCCGGGAGAUUUUUUCCUCGAGCAA: the nonsense suppression is at most 0.026. Turning to CACUCGGUAGCCAAGUUGGUUUAAGGCGCAAGACUUUAAUUUAUCACUACGAAAUCUUGGGAUCGGGCGUUCGACUCGCCCCCGGGAGAUUUUUUCCUCGAGCAA, the nonsense suppression amounted to 0.0755.

UUCGUGGUAGCCAAGUUGGUUUAAGGCGCAGGACUUUAAUUUAUCACUACGAAAUCUUGAGAUCGGGCGUUCGACUCGCCACCGGGAGAUUUUUUCCUCGAGCAA: the nonsense suppression was at most 0.026. Regarding UUCUCGGUAGCCAAGUUGGUUUAAGGCGCAAGACUUUAAUUUAUCACUACGAAAUCUUGAGAUCGGGCGUUCGACUCGCCCCCGCGAGCUUUUUUCCUCGAGCAA, the nonsense suppression is at most 0.026. On to UUCUCGGUAGCCAAGUUGGUUUAAGGCGCAAGACUUUAAUUUAUCACUACGAAAUCUUGAGAUCGGCCGUUCGACUCGCCCCCGGGAGAUUUUUUCCUCGAGCAA, for which the nonsense suppression is at most 0.026.

As for UUCUCGGUAGCCAAGUUGGUUUAAGGCGCAAGACUUUAAUUUAUCACUACGAAAUCUUGAGACCGGGCGUUCGACUCGCCCCCGGGAGAUUUUUUCCUCGAGCAA, the nonsense suppression is at most 0.026.

Take CACUCGGUAGCCAAGUUGGUUUAAGGCGUAAGACUUUAAUUUAUCACUACGAAAUCUUGAGAUCGGGCGUUCGACUCGCCCCCGGGAGAUUUUUUCCUCGAGCAA: the nonsense suppression was found to be 0.0437.

For the variant CACUCGGUAGCCAAGUUGGUUUAAGGCGCAUGGCUUUAAUUUAUCACUACGAAAUCUAGAGAUCGGGCGUUCGACUCGCCCCCGGGAGAUUUUUUCCUCGAGCAA, the nonsense suppression was at most 0.026. For UUCUCGGUAGCCAAGUUGGUUUAAGGCGCAAGACUUUAAUUUAUCACUACGAAAGCUGGAGAUCGGGCGUUCGACUCGCCCCCGGGAGAUUUUUUCCUCGAGCAA, the nonsense suppression was at most 0.026.

On to CACUCGGUAGCCAAGUUGGUUUCAGGCGCAAGACUUUAAUUUAUCACUACGAAAUCUUGAGAUCGGGCGUUCGACUCGCCCCCGGGAGAUUUUUUCCUCGAGCAA, for which the nonsense suppression is at most 0.026. UGCUCGGUAGCCAAGUUGGGUUAAGGCGAAAGACUUUAAUUUAUCACUACGAAAUCUUGAGAUCGGGCGUUCGACUCGCCCCCGGGAGAUUUUUUCCUCGAGCAA: the nonsense suppression was at most 0.026. Under CACGCGGUAGCCAAGUUAGUUUAAGGCGCAAGACUUUAAUUUAUCACUACGAAAUCUUGAGAUCGGGCGUUCGACUCGCCCCCGGGAGAUUUUUUCCUCGAGCAA stands at most 0.026; under CCCUCGGUAGCCAAGUUGGUUUAAGGCGCAAGACUUUAAUUUAUCACUACGAAAUCUUGAGAUCGGGCGUUCGACUCGCCCCCGGGAGAUUUUUUCCUCGAGCAA, 0.185; under UUCACGGUAGCCAAGUUGGUUUAAGGCGCAAGACUUUAAUUUAUCACUACGAAAUCUUGAGAUCGGGCGUUCGACUCGCCCCCGGGAGAUUUUUUCCUCGAGCAA, 0.0473.

Consider CACUCGGUAGCCAAGUUGGUUUAAGGUGCAAGACUUUAAUUUAUCACUACGAAAUCUUGAGAUCGGGCGUUCGACUCGCCCCCGGGAGAUUUUUUCCUCGAGCAA, for which the nonsense suppression turned out to be 0.0357.
